Rows were chosen to be rich in hits. Some 2.4% of all compounds tested hit in one or more screens of this group.
LMPTP block: LMPTP (human) inhibition; recombinant LMPTP-A, OMFP fluorogenic substrate, fluorescence intensity; P24666; 0.22% of 360,000 active; inhibition, % at 20 µM;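 active means compounds that cut the enzyme signal by at least half of the control window in the single-dose screen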
Target sequence (P24666 whole entry, looked up): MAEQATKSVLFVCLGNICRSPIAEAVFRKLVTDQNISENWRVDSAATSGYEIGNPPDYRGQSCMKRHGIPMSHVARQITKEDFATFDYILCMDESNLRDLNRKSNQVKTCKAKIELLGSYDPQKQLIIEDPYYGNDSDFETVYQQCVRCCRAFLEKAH
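Test system: LMPTP-A, protein tyrosine phosphatase of low molecular weight; Input: 0.625 nM enzyme; Incubation: 50 min dark incubation at room temperature; Signal: endpoint fluorescence intensity from OMFP dephosphorylation; Read-out basis: % inhibition versus control wells.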
Scp-1 inhibitor: blocks human Scp-1 phosphatase activity; Q9GZU7; Recombinant Scp1, phosphopeptide, malachite green phosphate absorbance; inhibition, % at 20 µM; 0.88% of 340,000 active;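 active means inhibition above about 50% at 20 µM, limit read from the data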
Target sequence (Q9GZU7 76-261 limits assumed): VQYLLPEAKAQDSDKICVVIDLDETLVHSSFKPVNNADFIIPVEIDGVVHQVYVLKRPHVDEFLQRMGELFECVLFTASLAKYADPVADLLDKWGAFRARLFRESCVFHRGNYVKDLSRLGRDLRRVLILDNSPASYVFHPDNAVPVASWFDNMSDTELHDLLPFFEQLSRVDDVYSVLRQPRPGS
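System: SCP-1 catalytic domain; Reagent: Phospho 17-mer peptide substrate; Doses: one concentration, 20 µM, with 1.0% DMSO; Incubation: 45 min room-temperature reaction, 5 min colour, 30 min stabiliser; Signal: Phosphate-binding colour reagent, absorbance read at 630 nm.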
NadD inh: NadD (S. aureus) enzyme inhibition; purified NadD enzyme, colorimetric absorbance read-out; inhibition, % at 20 µM; 0.78% of 360,000 active; in the data active means inhibition above about 26%
DNMT1 inh: DNMT1 (human) enzyme inhibition; P26358; AID 588458; inhibition (reported as % activation of signal), % at 10 µM; 0.83% of 360,000 active; DNMT1 molecular beacon, Hinp1I cleavage, fluorescence; in the data active means inhibition above about 50%
SUMO1 PPI mod: modulators of human SUMO1-mediated protein-protein interactions. SUMO1 binding to a labelled peptide, TR-FRET, 1 h. inhibition, % at 20 µM. P63165. 0.33% of 360,000 active; in the data active means inhibition above about 37%
Target sequence (P63165 whole entry, looked up): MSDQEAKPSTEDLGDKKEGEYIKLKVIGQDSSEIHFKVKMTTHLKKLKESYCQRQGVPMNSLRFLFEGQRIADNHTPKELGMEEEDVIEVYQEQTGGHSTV
STEP inh: STEP (human) phosphatase inhibition; recombinant STEP, OMFP fluorogenic substrate, fluorescence; P54829; 0.25% of 360,000 active; inhibition, % at 20 µM;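 active means inhibition at 20 µM, scaled per plate between control wells, above about 37%, limit read from the data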
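Also added – OMFP at 25 µM · Test system – STEP tyrosine phosphatase · Technique – FITC-channel fluorescence of OMFP product · Schedule – 20 min at room temperature, dark · Evaluation – control-normalized % inhibition with plate pattern correction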
Hits are given with their value; n = inactive; x = no result shown; + = active, no number.

SMILES	LMPTP block	Scp-1 inhibitor	NadD inh	DNMT1 inh	SUMO1 PPI mod	STEP inh
C/C=C\C=C/C(=O)Nc1cccc(C2=NOC3(C2)C[C@@H](C(N)=O)N(C(=O)/C=C/C=C\C)C3)c1 (some centres undefined)	n	79.5	30.8	64.4	95.2	n
COc1cccc(NC(=O)CN(C)C(=O)c2cc3c(s2)CCC3)c1	x	60	x	x	x	x
CCC[n+]1c2ccccc2cc2ccccc21	n	55	n	n	n	n
O=S(=O)(O)c1cc(O)c2c(O)c(N=Nc3cc(Cl)ccc3O)c(S(=O)(=O)O)cc2c1	102	83	n	85	84	101
CCOC(=O)C1=C(CN2CCOCC2)NC(=O)NC1c1cccc([N+](=O)[O-])c1 (centres undefined)	n	n	n	n	n	n
CCNC(=O)NC(=O)C(C)Sc1nc2cc(C(=O)OC)ccc2c(=O)n1-c1ccccc1 (centres undefined)	n	n	n	n	n	n
CCOC(=O)c1c(C)[nH]c(C(=O)N/N=C/c2cc([N+](=O)[O-])ccc2O)c1C	65.1	n	33.3	n	n	n
O=C(C[n+]1cc(-c2ccc(Cl)cc2)n2c1CCC2)N1c2ccccc2Sc2ccccc21	n	n	n	n	n	n
Oc1c(C(Nc2nc3ccccc3s2)c2ccco2)ccc2cccnc12 (centres undefined)	n	n	35	n	49	n
Cc1cc2[nH]c3c(c[n+](C)c4ccccc34)c2cc1C	73	n	n	n	n	n
CC(C)(C)OC(=O)N1CCC(c2cc(=O)n3[nH]cc(C(=O)Nc4ccc(F)c(Cl)c4)c3n2)CC1	n	n	n	n	50.6	n
CNc1cnn(-c2ccccc2)c(=O)c1Cl	n	n	n	n	n	n
c1ccc2c(NCCc3c[nH]c4ccccc34)c3ccccc3nc2c1	56.9	n	n	72.4	n	n
Oc1ccc(NCc2ccccc2OCc2ccccc2)cc1	n	n	n	n	57	n
CCN1CCN(C2=CC3=CC(=C(C#N)C#N)CCC3CC2)CC1 (centres undefined)	n	n	n	+	n	n
Cn1c(SCC(=O)Nc2nccs2)nnc1C12CC3CC(CC(C3)C1)C2	n	n	n	n	n	n
Cc1ccc(O)c(N=Cc2cc(Cc3ccccc3)cc([N+](=O)[O-])c2O)c1	n	n	54	n	n	n
CC1=NN(c2ccc(C(=O)O)cc2)C(=O)/C1=C\c1ccc(OC(=O)c2cccs2)cc1	n	52	n	n	n	n
COC(=O)CCC(=O)OC1(C)C(=O)C=C2C=C(c3ccsc3)OC=C2C1=O (centres undefined)	n	n	35	n	n	n
Cc1c(NC(=O)C(C)C)cccc1-c1nc2ncccc2o1	n	n	n	n	n	n
Cc1c(OCC(=O)N(C)C)ccc2c(-c3ccccc3)cc(=O)oc12	n	n	n	n	n	n
COC(=O)c1cc(C)nc2c1c(C)nn2-c1ccccc1	n	n	n	n	n	n
C/C(=N\NC(=O)c1cccc([N+](=O)[O-])c1)c1ccncc1	n	n	n	n	n	n
COc1ccccc1Nc1ccc(C(=O)NCc2cccs2)cn1	n	n	n	n	n	n
COCCn1nnnc1CN1CCN2CCCC2C1 (centres undefined)	n	n	n	n	n	n
SMILES	LMPTP block	Scp-1 inhibitor	NadD inh	DNMT1 inh	SUMO1 PPI mod	STEP inh
CNc1ccc2c3c(cccc13)C(=O)N(C)C2=O	n	n	n	+	n	n
COc1ccc(Cc2c(C)nc(N)nc2Cl)cc1	n	n	n	n	n	n
Nc1nnc(SCCCC(=O)c2ccc(Br)cc2)s1	n	n	n	n	43	n
O=C(O)c1cc(-c2ccc(/C=C3/SC(=S)N(Cc4ccccc4)C3=O)o2)ccc1Cl	71	57	n	83	n	n
COc1cc2c(cc1OC)C(=O)C(Br)CC2 (centres undefined)	n	x	n	83	111	n
O=C(c1cnn2c(C(F)(F)F)cc(-c3ccco3)nc12)N1CCCc2ccccc21	n	n	n	n	n	n
Cc1cccc2cc3c(nc12)SC(=NCC1CCCO1)N(Cc1ccco1)C3 (centres undefined)	n	n	n	n	n	n
CC1(C)CC(=O)C=C(NNC(=O)c2ccccc2)C1	n	n	n	n	n	n
O=C(Cc1nnc(NC(=O)c2ccccc2)s1)N/N=C\c1ccc(O)c(O)c1	n	n	n	59	n	n
O=C(N/N=C/c1ccc2c(c1)OCO2)c1cc2ccccc2o1	n	n	n	n	n	n
Cc1ccc(S(=O)(=O)N2[C@@H](c3ccc(Br)cc3)C(C(=O)O)=CC[C@H]2c2ccc(Cl)c(Cl)c2)cc1	n	n	n	n	40.4	n
O=C1[C@H]2[C@@H](c3ccc(F)cc3)N3C(=O)N(c4cccc(Cl)c4)C(=O)[C@@]3(Cc3ccc(Cl)cc3)[C@H]2C(=O)N1C1CCCCC1	n	n	n	n	n	n
OCCCNc1c2ccccc2nc2ccccc12	n	n	n	66.8	n	n
O=C(N/N=C/c1ccco1)c1ccc(NC(=O)C2CCCCC2)cc1	n	n	n	n	n	n
COC(=O)/C(=C/N(C)C)C(=O)N1CCN(c2ccc(Cl)c(Cl)c2)CC1	n	n	n	n	n	n
CC(=O)Nc1ccc(S(=O)(=O)N2CCC(N3CCCCCC3)CC2)cc1	n	n	n	n	n	n
COCC(=O)OC1CCn2c1nc1c2C(=O)C(C)=C(NC(C)=O)C1=O (centres undefined)	n	n	n	88	n	n
O=S(=O)(NNc1ncc(C(F)(F)F)cc1Cl)c1ccccc1	n	n	n	n	n	n
CN1CCN(/C=N/c2c(C#N)cnn2-c2ccccc2)CC1	n	n	n	n	n	n
CCOc1ccc(C2C(C(=O)c3ccc(C)o3)=C(O)C(=O)N2c2cc(C)on2)cc1OC (centres undefined)	n	n	n	n	n	n
Cc1ccc(NC(=O)c2ccc(Br)o2)cc1S(=O)(=O)N(C)C	n	n	n	n	n	n
CCc1nc(N)nc(N)c1-c1ccc(Cl)cc1	56	n	n	n	n	n
O=C(Cc1ccc(NC(=O)C2CCN(C(=O)C3CCC3)CC2)cc1)Nc1ccc(C(=O)N2CCOCC2)cc1	n	n	n	n	n	n
